Active and inactive are the calls of the source. The rule behind the calls is not given here.
Key:
[1] = Binding affinity to KRAS G12V/S39C-BIT mutant (unknown origin) assessed as dissociation constant by HSQC NMR spectroscopy analysis; parameters: species or system Homo sapiens
[2] = tested on: NCI-H358; test: Antiproliferative activity against human NCI-H358 cells harboring KRAS G12C mutant incubated for 3 days by celltiter glo luminescent assay; type: functional, cell-based; conditions: NCI-H358, 72 h
[3] = tested on: NCI-H358; test: Antiproliferative activity against human NCI-H358; type: functional, cell-based
[4] = target: GTPase KRas (Homo sapiens, UniProt P01116, G12V); test: Binding affinity to KRAS G12V mutant (unknown origin) assessed as dissociation constant by HSQC NMR spectroscopy analysis
Outline: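 KD was fitted from chemical shift perturbations and reported as mean ± SD. Reported as <10 μM when shifts were near saturation at the first point, >2000 μM when dose-responsive but unfittable, and >10,000 μM when there were no shifts at 500 μM.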

[5] = Toxicity in NOG mouse assessed as change in body weight at 40 to 80 mg/kg, ip; type: organism-based; conditions: in vivo, dose 40-80 mg/kg
Outline: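 Female NOG mice with subcutaneous NCI-H358 xenografts, randomized at mean 160 mm3 into groups of n = 8. Dosed ip 40 mg/kg once weekly or 40 mg/kg on 2 consecutive days weekly, in 25% HP-γ-CD at 10 mL/kg, with a vehicle control group. Body weight recorded daily.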

[6] = tested on: NCI-H358; test: Antitumor activity against human NCI-H358 cells xenografted in NOG mouse model assessed as induction of apoptosis at 40 mg/kg, ip administered for 3 days and measured at 6 hrs post last dose; type: functional, organism-based; conditions: time 3.0 day
Outline: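 Female NOG mice, 7–8 weeks old, bearing subcutaneous NCI-H358 tumors (5 million cells in Matrigel, right flank), randomized at mean 180 mm3, n = 5 per group and time point. […] Tumors frozen 6 h after last dose; cleaved caspase 3 measured in tumor lysates.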

[7] = cells; conditions: Homo sapiens, GP2d, 120 h
[8] = tested on: LS-513; test: cells; conditions: Homo sapiens, LS-513, 120 h
[9] = target: GTPase KRas (Homo sapiens, UniProt P01116, G12C)
[10] = target: SOS1-KRAS (Homo sapiens, UniProt P01116, G12C)
[11] = tested on: GTPase KRas (Homo sapiens), P01116 [G12C]
[12] = target: GTPase KRas (Homo sapiens, UniProt P01116, G12D); test: Binding affinity to KRAS G12D mutant (unknown origin) assessed as dissociation constant by HSQC NMR spectroscopy analysis
Chain of GTPase KRas (Homo sapiens, UniProt P01116, G12D) (P01116 whole entry G12D): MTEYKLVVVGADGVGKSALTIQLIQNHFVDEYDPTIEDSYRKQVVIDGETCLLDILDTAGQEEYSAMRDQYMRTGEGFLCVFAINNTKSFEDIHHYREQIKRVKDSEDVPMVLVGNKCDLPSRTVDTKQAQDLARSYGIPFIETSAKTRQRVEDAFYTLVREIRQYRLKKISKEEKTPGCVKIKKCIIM

Chain of SOS1-KRAS (P01116 whole entry G12C, looked up): as the sequence (P01116 whole entry G12D) above, with D12C counted along it
Chain of GTPase KRas (Homo sapiens, UniProt P01116, G12C) (P01116 whole entry G12C): as the sequence (P01116 whole entry G12D) above, with D12C counted along it
Chain of GTPase KRas (Homo sapiens), P01116 [G12C] (P01116 whole entry G12C): as the sequence (P01116 whole entry G12D) above, with D12C counted along it
Chain of GTPase KRas (Homo sapiens, UniProt P01116, G12V) (P01116 whole entry G12V): as the sequence (P01116 whole entry G12D) above, with D12V counted along it

Kd [1] [µM] | Compound | Kd [4] [µM] | further results
143 | CCc1c(C)sc(N)c1C#N | – | –
– | C=CC(=O)N1CCN(c2nc(=O)n(-c3c(C)ccnc3C(C)C)c3nc(-c4c(O)cccc4F)c(F)cc23)[C@@H](C)C1 [SOTORASIB] | – | EC50 [2]: 0.0064 µM; EC50 [3]: 0.006 µM
– | N#Cc1c(N)sc2c1C(C(=O)Nc1ccccc1)CCC2 (stereo not given) | 1270 | –
297 | N#Cc1c(N)sc2ccccc12 | – | –
– | C=CC(=O)N1CCN(c2cc(-c3noc([C@@]4(C)CCCc5sc(N)c(C#N)c54)n3)nc(N3CCN(C)C[C@@H]3C)c2)CC1 | – | EC50 [2]: 0.026 µM; Activity [5]: Toxic; Activity [6]: Active; EC50 [7]: > 4 µM; EC50 [8]: > 4 µM
1220 | Nc1nc2c(C(F)(F)F)cccc2s1 | – | –
21 | CC1CCCc2sc(N)c(C#N)c21 (stereo not given) | – | –
– | CC1(C(=O)O)CCCc2sc(N)c(C#N)c21 (stereo not given) | 1160 | –
– | C=CC(=O)N1CCN(c2cccc(-c3noc([C@@]4(C)CCCc5sc(N)c(C#N)c54)n3)c2)CC1 | – | Ki [9]: 7.5 µM; IC50 [10]: 3.29 µM; Kinact [11]: 0.3 h⁻¹
> 10000 | CN(C)c1cccc2cccc(Cl)c12 | – | –
116 | N#Cc1c(N)sc2c1CCCC2 | – | –
> 10000 | N#Cc1ccsc1N | – | –
193 | N#Cc1c(N)sc2c1CCC2 | – | –
> 2000 | N#Cc1csc2c1CCCC2 | – | –
– | CC1(C(=O)Nc2ccccc2)CCCc2sc(N)c(C#N)c21 (stereo not given) | 1180 | –
– | C=CC(=O)Nc1cccc(-c2noc([C@@]3(C)CCCc4sc(N)c(C#N)c43)n2)c1 | – | Ki [9]: 8.6 µM; IC50 [10]: > 10 µM; Kinact [11]: 1.1 h⁻¹
– | C=CC(=O)Nc1ccc(-c2noc([C@@]3(C)CCCc4sc(N)c(C#N)c43)n2)cc1 | – | Ki [9]: 24.1 µM; IC50 [10]: > 10 µM; Kinact [11]: 0.7 h⁻¹
– | Cc1noc(C2(C)CCCc3sc(N)c(C#N)c32)n1 (stereo not given) | 20 | –
715 | Nc1nc2c(s1)CCCC2 | – | –
> 10000 | Oc1cccc(F)c1-c1ncccc1F | – | –
– | C[C@]1(c2nc(-c3cccc(N)c3)no2)CCCc2sc(N)c(C#N)c21 | < 10 | Kd [12]: > 2000 µM
– | C[C@]1(c2nc(-c3ccc(N)cc3)no2)CCCc2sc(N)c(C#N)c21 | < 10 | Kd [12]: > 2000 µM
– | CNC(=O)C1(C)CCCc2sc(N)c(C#N)c21 (stereo not given) | > 2000 | –
> 10000 | COC(=O)c1c(N)sc2c1CCCC2 | – | –
162 | N#Cc1c(N)sc2c1CCCCC2 | – | –

Compound | Kd [1] [µM] | Kd [4] [µM] | further results
CC1(C)CCCc2sc(N)c(C#N)c21 | < 10 | 15 | –

Reference: ChEMBL document CHEMBL5214993, “Fragment Optimization of Reversible Binding to the Switch II Pocket on KRAS Leads to a Potent, In Vivo Active KRASG12C Inhibitor” (J Med Chem, 2022)
